Experimental data from different studies.
Target: Serine/threonine-protein kinase DCLK1 (DCLK1, Homo sapiens, UniProt O15075)
Residues used in one study (O15075 1-740): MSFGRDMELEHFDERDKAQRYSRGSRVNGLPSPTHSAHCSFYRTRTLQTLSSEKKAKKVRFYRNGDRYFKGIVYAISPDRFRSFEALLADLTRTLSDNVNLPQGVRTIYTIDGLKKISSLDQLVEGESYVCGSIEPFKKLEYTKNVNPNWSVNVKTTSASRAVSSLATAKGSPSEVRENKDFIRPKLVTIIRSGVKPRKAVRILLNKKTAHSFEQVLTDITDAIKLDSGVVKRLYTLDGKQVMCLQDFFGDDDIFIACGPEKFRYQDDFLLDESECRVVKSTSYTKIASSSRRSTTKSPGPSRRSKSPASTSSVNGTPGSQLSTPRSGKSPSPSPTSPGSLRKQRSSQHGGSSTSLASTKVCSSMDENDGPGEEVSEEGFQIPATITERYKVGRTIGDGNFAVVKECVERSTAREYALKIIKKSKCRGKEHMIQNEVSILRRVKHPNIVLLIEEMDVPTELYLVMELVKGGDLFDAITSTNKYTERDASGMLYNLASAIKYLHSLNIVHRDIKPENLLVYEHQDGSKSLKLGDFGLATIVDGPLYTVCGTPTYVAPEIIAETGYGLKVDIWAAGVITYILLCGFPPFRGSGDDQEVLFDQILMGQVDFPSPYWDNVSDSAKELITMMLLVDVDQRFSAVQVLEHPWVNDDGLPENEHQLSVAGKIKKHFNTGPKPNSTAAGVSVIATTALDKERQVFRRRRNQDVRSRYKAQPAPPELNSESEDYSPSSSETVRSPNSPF

Structure (SMILES) | test | conditions | remaining binding [%]
CC(C)(C)c1ccc(-c2nc(CBr)nn2-c2cccc(O)c2)cc1 | cell-free assay, competition with immobilised ligand | 10 µM | 100
CN(c1nccc(-c2cnn3ncccc23)n1)C1CC1 | binding | 1 µM | 85
Cc1c(NC(=O)c2cc(C(N)=O)nc3cc(F)ccc23)c(C(F)(F)F)nn1Cc1ccc(C#N)cc1 | cell-free assay, competition with immobilised ligand | 1 µM | 85
CC1CCCN1c1nccc(-c2cnn3ncccc23)n1 (centres unmarked) | binding, competition with immobilised ligand | 1 µM | 87
CCC(=N\O)/C(C)=C/c1ccc(F)cc1 | cell-free assay, competition with immobilised ligand | 1 µM | 93
O=C(c1ccc(Nc2ncc(Cl)c(-c3cc4ccccc4s3)n2)cc1)N1CCC(N2CCCC2)CC1 | binding, competition with immobilised ligand | 1 µM | 100
COc1ncc2cc3ccccc3nc2c1C#N | cell-free assay, competition with immobilised ligand | 5 µM | 98
CN(C)c1ncc(F)c(-c2cnn3ncccc23)n1 | binding, competition with immobilised ligand | 1 µM | 61
COc1cnc(Nc2cccc(S(N)(=O)=O)c2)nc1N1CCN(c2ccccc2)CC1 | binding, competition with immobilised ligand | 1 µM | 92
CN1CCN(c2cnc3c(C4CCN(C(=O)c5ccc(OC(F)(F)F)cc5N)CC4)ncnc3c2)CC1 | cell-free assay, competition with immobilised ligand | 1 µM | 85
C[C@H]1CCN(c2nccc(-c3cnn4ncccc34)n2)C1 | binding, competition with immobilised ligand | 1 µM | 85
O=C(NCCCN1CCOCC1)c1ccc(Nc2nccc(-c3cc4ccccc4s3)n2)cc1 | binding, competition with immobilised ligand | 1 µM | 88
CCN1CCN(Cc2ccc(C(=O)Nc3ccc(C)c(Oc4ccc5c(c4)CC(=O)N5)c3)cc2C(F)(F)F)CC1 | binding, competition with immobilised ligand | 1 µM | 88
CN([C@@H]1CCc2c(CC(=O)O)c3cc(S(C)(=O)=O)ccc3n2C1)S(=O)(=O)c1ccc(F)cc1 | cell-free assay, competition with immobilised ligand | 1 µM | 79
CNC(=O)[C@@H]1CC[C@@H](n2c(-c3ccc4cnccc4c3)nc3ccc(C(=O)NCc4cccc(C(N)=O)c4)cc32)C1 | binding, competition with immobilised ligand | 1 µM | 85
O=C(NCC1CCOCC1)c1n[nH]cc1NC(=O)c1c(F)cccc1F | binding, competition with immobilised ligand | 1 µM | 75
c1cnn2ncc(-c3ccnc(N4CCC45COC5)n3)c2c1 | binding, competition with immobilised ligand | 1 µM | 82
COCCOc1nc(-c2ccc(Cl)nc2)nc2c1CN(C(=O)c1ncn3ccccc13)CC2 | cell-free assay, competition with immobilised ligand | 0.1 µM | 100
COc1cc(N2CCN(C)CC2)ccc1Nc1ncc2c(n1)N(C)c1ccccc1C(=O)N2CC(F)(F)F | binding, competition with immobilised ligand | 1 µM | < 10
CN(CCCC(F)(F)F)c1nccc(-c2cnn3ncccc23)n1 | binding, competition with immobilised ligand | 1 µM | 90
CC1=C(C#N)C(c2ccc3c(c2)c(NC(=O)c2ccccc2C)nn3C)C(C#N)=C(C)N1 | cell-free assay, competition with immobilised ligand | 1 µM | 79
O=C(c1ccc(Nc2ncc(Cl)c(-c3ccc(Cl)s3)n2)cc1)N1CCC(N2CCCC2)CC1 | binding, competition with immobilised ligand | 1 µM | 69
CC(=O)Nc1c(C(C)=O)c(=O)n(C)c2nc(-c3ccc(Cl)cc3Cl)c(-c3ccc(Cl)cc3)cc12 | cell-free assay, competition with immobilised ligand | 1 µM | 100
N[C@@H]1CCN(c2nccc(-c3cnn4ncccc34)n2)C1 | binding, competition with immobilised ligand | 1 µM | 70
C[C@@H]1CN(c2ccc3ncc(-c4ccc5[nH]nc(C6CC6)c5c4)n3n2)C[C@H](C)O1 | binding, competition with immobilised ligand | 0.5 µM | 100
CNCc1ccccc1-c1csc([C@H](C)Nc2nc(C)nc3cc(OC)c(OC)cc23)c1 | cell-free assay, competition with immobilised ligand | 1 µM | 87
